pIC50: −log10 of the molar value.
Legend:
[1] = biological target: T1, Epidermal growth factor receptor (Homo sapiens, UniProt P00533); assay: In vitro inhibitory activity against epidermal growth factor receptor
[2] = biological target: T1, Epidermal growth factor receptor; assay: Inhibition of EGF-stimulated tyrosine phosphorylation in A431 cells expressing EGF-R
Balb/MK = assay: Inhibition of proliferation of EGF-dependent BALB/MK cells; assay type: functional, cell-based; settings: Mus musculus
[3] = biological target: Protein kinase C alpha type (Homo sapiens, UniProt P17252); assay: Inhibition of Protein kinase C alpha
Summary of the method: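 Enzymes purified as previously reported. Compounds were dissolved in DMSO and diluted in buffer to a final assay DMSO of 1%. IC50 values are averages of at least three determinations.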

[4] = biological target: Proto-oncogene tyrosine-protein kinase Src (Homo sapiens, UniProt P12931); assay: Inhibition of tyrosine kinase c-Src
Summary of the method: (§1)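 Enzyme purification and in vitro kinase assay as previously described. Compounds dissolved in DMSO and diluted in buffer to 1% DMSO final in the assay. IC50 values are averages of at least three determinations.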

[5] = biological target: Tyrosine-protein kinase ABL (Homo sapiens, UniProt P00519+P42684); assay: Inhibition of tyrosine kinase v-Abl; assay type: protein assay; summary of the method: as §1
NIH3T3 [6] = assay: Inhibition of PDGF-stimulated tyrosine phosphorylation in BALB/c3T3 cells; assay type: functional, cell-based; settings: Mus musculus
Summary of the method: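 Total cellular tyrosine phosphorylation was stimulated with PDGF in BALB/c 3T3 cells and read by microtiter ELISA. Results are reported as IC50 in µM.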

NIH3T3 [7] = assay: Inhibition of PDGF-induced c-fos mRNA expression in BALB/c 3T3 cells; assay type: functional, cell-based; settings: Mus musculus

Proto-oncogene tyrosine-protein kinase Src, sequence (P12931 2-536 limits assumed): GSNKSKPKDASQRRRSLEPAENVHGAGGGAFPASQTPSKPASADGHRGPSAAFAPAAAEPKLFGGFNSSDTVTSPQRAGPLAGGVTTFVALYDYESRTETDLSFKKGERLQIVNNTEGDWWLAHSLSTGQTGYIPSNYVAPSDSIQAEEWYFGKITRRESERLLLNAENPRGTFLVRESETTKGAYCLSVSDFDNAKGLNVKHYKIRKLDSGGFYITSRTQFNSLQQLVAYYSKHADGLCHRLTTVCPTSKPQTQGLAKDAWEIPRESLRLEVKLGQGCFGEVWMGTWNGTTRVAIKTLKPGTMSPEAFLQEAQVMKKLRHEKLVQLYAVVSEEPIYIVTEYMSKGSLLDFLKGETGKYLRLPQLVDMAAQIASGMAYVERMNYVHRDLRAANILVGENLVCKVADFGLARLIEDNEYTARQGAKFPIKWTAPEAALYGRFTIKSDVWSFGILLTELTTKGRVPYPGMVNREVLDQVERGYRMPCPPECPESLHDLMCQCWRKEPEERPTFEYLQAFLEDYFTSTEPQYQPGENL
T1 sequence (P00533 whole entry): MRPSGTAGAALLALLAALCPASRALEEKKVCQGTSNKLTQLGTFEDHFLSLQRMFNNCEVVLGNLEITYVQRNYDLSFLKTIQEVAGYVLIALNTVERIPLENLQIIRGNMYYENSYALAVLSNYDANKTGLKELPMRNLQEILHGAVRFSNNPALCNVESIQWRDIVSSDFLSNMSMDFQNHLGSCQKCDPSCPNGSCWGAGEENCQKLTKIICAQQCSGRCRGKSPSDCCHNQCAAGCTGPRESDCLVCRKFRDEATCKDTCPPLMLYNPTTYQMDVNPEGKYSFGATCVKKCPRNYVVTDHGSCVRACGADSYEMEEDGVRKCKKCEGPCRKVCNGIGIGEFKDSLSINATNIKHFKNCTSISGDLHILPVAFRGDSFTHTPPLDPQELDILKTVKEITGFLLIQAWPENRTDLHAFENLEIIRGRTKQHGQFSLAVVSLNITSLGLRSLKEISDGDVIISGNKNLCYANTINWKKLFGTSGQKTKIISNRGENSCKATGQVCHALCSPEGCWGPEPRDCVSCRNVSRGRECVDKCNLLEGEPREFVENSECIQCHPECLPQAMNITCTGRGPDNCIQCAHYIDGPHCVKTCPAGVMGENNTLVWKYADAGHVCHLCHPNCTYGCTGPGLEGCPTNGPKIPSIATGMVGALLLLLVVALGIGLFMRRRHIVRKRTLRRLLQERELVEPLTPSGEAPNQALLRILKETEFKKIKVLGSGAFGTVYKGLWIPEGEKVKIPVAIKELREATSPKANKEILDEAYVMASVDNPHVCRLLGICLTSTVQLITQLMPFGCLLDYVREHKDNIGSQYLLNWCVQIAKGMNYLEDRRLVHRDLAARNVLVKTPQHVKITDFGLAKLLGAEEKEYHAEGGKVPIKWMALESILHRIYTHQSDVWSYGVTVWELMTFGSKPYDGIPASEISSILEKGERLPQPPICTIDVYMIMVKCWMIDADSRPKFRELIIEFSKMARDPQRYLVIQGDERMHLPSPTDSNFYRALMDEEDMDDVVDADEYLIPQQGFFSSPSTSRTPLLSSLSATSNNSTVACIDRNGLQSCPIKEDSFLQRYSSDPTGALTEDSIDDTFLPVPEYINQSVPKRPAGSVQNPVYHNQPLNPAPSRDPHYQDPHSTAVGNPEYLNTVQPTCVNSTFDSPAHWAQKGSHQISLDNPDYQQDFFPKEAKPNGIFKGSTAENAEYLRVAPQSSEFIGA

pIC50 [1] | pIC50 [3] | pIC50 [4] | IC50 [5] | pIC50 [5] | Compound | pIC50 (Balb/MK) | other results
< 4.30 |  |  |  |  | CCc1ccc(Nc2ncnc3[nH]c4c(c23)CCCC4)cc1 |  | 
 | < 4.00 | < 4.00 | 5.3 µM |  | Cc1cccc(Nc2ncnc3[nH]c(C)c(C)c23)c1 | 5.14 | pIC50 [2]: < 4.00
 | < 4.00 | < 4.00 | 99 µM |  | Cc1[nH]c2ncnc(Nc3cccc(F)c3)c2c1C | 4.52 | pIC50 [2]: < 4.00
5.92 |  |  |  |  | COc1cccc(Nc2ncnc3[nH]c(C)c(C)c23)c1 |  | 
< 4.30 |  |  |  |  | Cc1[nH]c2ncnc(Nc3ccc(Cl)cc3)c2c1C |  | 
5.68 |  |  |  |  | Cc1ccc(Nc2ncnc3[nH]c(C)c(C)c23)cc1 |  | 
4.11 |  |  |  |  | CCc1ccc(Nc2ncnc3[nH]c(C)c(C)c23)cc1 |  | 
 | < 4.00 | < 4.00 | 40.5 µM |  | Cc1[nH]c2ncnc(Nc3cccc(Cl)c3)c2c1C |  | pIC50 (NIH3T3 [7]): < 4.00
5.90 |  |  |  |  | Cc1[nH]c2ncnc(Nc3cccc(O)c3)c2c1C |  | 
< 4.00 |  |  |  |  | Cc1nc(Nc2cccc(Cl)c2)c2c(C)c(C)[nH]c2n1 |  | 
< 4.00 |  |  |  |  | CCOC(=O)c1cccc(Nc2ncnc3[nH]c(C)c(C)c23)c1 |  | 
 | 4.12 | < 4.00 |  |  | Cc1[nH]c2ncnc(Nc3ccccc3)c2c1C |  | pIC50 (NIH3T3 [6]): < 5.00
4.79 |  |  |  |  | Cc1[nH]c2ncnc(Nc3cccc(C(=O)O)c3)c2c1C |  | 
< 4.00 |  |  |  |  | CCc1ccccc1Nc1ncnc2[nH]c(C)c(C)c12 |  | 
5.97 |  |  |  |  | Cc1[nH]c2ncnc(NCc3ccccc3)c2c1C |  | 
5.72 |  |  |  |  | Cc1[nH]c2ncnc(Nc3cccc(C(F)(F)F)c3)c2c1C |  | 
6.70 |  |  |  |  | Cc1[nH]c2ncnc(Nc3cccc(C#N)c3)c2c1C |  | 
4.12 |  |  |  |  | Cc1[nH]c2ncnc(Nc3ccccc3Cl)c2c1C |  | 

Continued, compound first:

Compound | pIC50 [1] | pIC50 [3] | pIC50 [4] | IC50 [5] | pIC50 [5] | pIC50 (Balb/MK) | other results
Cc1[nH]c2ncnc(N(C)c3cccc(Cl)c3)c2c1C | 6.30 |  |  |  |  |  | 
Cc1[nH]c2ncnc(Nc3cccc(Cl)c3)c2c1-c1ccccc1 | 6.64 |  | < 4.00 | > 100 µM |  | 4.42 | pIC50 [2]: 5.22
Oc1cccc(Nc2ncnc3[nH]c4c(c23)CCCC4)c1 | 6.38 |  |  |  |  |  | 
Clc1cccc(Nc2ncnc3[nH]c4c(c23)CCCC4)c1 |  | < 4.00 | < 4.00 | > 100 µM |  | 6.01 | pIC50 (NIH3T3 [6]): < 5.00; pIC50 (NIH3T3 [7]): < 4.00
Clc1cccc(Nc2ncnc3[nH]c(-c4ccccc4)c(-c4ccccc4)c23)c1 |  |  | < 4.00 | > 100 µM |  | < 4.30 | pIC50 (NIH3T3 [6]): < 5.00
COc1cccc(Nc2ncnc3[nH]c4c(c23)CCCC4)c1 | 6.07 |  |  |  |  |  | 
Cc1c(-c2ccccc2)[nH]c2ncnc(Nc3cccc(Cl)c3)c12 | 8.00 | < 4.00 | < 4.00 | > 100 µM |  | < 4.30 | pIC50 [2]: 5.22; pIC50 (NIH3T3 [6]): < 5.00
O=C(O)c1cccc(Nc2ncnc3[nH]c4c(c23)CCCC4)c1 | 4.59 |  |  |  |  |  | 
Cc1[nH]c2ncnc(Oc3cccc(Cl)c3)c2c1C | 5.60 |  |  |  |  |  | 
Brc1cccc(Nc2ncnc3[nH]c4c(c23)CCCC4)c1 |  | < 4.00 | < 4.00 |  | < 4.00 | 5.85 | pIC50 [2]: 6.40; pIC50 (NIH3T3 [6]): < 5.00; pIC50 (NIH3T3 [7]): < 4.00
Cc1[nH]c2ncnc(NC3CCCCC3)c2c1C | 5.16 |  |  |  |  |  | 
c1ccc(Nc2ncnc3[nH]c4c(c23)CCCC4)cc1 |  | < 4.00 | < 4.00 | > 100 µM |  |  | pIC50 (NIH3T3 [6]): < 5.00
Cc1cccc(Nc2ncnc3[nH]c4c(c23)CCCC4)c1 |  | < 4.00 | < 4.00 | > 100 µM |  | < 4.30 | pIC50 [2]: < 4.00; pIC50 (NIH3T3 [6]): < 5.00
Clc1cccc(Nc2ncnc3[nH]c4ccccc4c23)c1 | 8.22 | < 4.00 | < 4.00 | 30 µM |  | 6.33 | pIC50 [2]: 6.92; pIC50 (NIH3T3 [7]): < 4.00
Cc1[nH]c2ncnc(Nc3cccc(Br)c3)c2c1C |  | < 4.00 | < 4.00 | 2.3 µM |  | 5.85 | pIC50 [2]: 5.82; pIC50 (NIH3T3 [6]): < 5.00; pIC50 (NIH3T3 [7]): < 4.00

From ChEMBL document CHEMBL1129072, “4-(Phenylamino)pyrrolopyrimidines: potent and selective, ATP site directed inhibitors of the EGF-receptor protein tyrosine kinase” (J Med Chem, 1996)
